Screening results from PubChem.
In the library only some 2% were active in any assay of this set; here they are far more common.
Rev-RRE block: disrupts HIV-1 Rev binding to RRE RNA | P05866 | Rev peptide-RRE RNA binding, FRET | inhibition, % at 8 µM | hit rate 0.79% among 97,000 | AID 704;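 active = inhibition above the screen-wide mean plus 3 SD, cut at about 35% in these data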
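Probe or stimulus: fluorescein-Rev peptide as binding partner; assay system: Cy5-tagged RRE RNA duplex with fluorescein-tagged Rev peptide; timing: 5 min compound–RNA preincubation, then 15 min with peptide, 25 °C; medium: HEPES pH 7.5 buffer with KCl, MgCl2, NaCl and EDTA; signal: fluorescein-to-Cy5 FRET, 480 nm excitation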
PTPN22 inh 2: LYP (human) phosphatase inhibition; Q9Y2R2; recombinant LYP catalytic domain, DiFMUP fluorescence; inhibition, % at 2 µM; hit rate 0.21% among 96,000; AID 640;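 active = inhibition at 2 µM at or above a set limit, the screen mean plus 3 SD, cut at about 24% in these data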
EphB4 antag: blocks human EphB4 binding to ephrin-B2; inhibition, % at 7 µM; hit rate 0.15% among 97,000; EphB4 LBD / TNYL-RAW-Alexa532 peptide, fluorescence polarization;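 active = inhibition above the screen-wide mean inhibition plus 3 SD, cut at about 15% in these data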
Target sequence (P54760 whole entry, looked up, the tested form may be a part): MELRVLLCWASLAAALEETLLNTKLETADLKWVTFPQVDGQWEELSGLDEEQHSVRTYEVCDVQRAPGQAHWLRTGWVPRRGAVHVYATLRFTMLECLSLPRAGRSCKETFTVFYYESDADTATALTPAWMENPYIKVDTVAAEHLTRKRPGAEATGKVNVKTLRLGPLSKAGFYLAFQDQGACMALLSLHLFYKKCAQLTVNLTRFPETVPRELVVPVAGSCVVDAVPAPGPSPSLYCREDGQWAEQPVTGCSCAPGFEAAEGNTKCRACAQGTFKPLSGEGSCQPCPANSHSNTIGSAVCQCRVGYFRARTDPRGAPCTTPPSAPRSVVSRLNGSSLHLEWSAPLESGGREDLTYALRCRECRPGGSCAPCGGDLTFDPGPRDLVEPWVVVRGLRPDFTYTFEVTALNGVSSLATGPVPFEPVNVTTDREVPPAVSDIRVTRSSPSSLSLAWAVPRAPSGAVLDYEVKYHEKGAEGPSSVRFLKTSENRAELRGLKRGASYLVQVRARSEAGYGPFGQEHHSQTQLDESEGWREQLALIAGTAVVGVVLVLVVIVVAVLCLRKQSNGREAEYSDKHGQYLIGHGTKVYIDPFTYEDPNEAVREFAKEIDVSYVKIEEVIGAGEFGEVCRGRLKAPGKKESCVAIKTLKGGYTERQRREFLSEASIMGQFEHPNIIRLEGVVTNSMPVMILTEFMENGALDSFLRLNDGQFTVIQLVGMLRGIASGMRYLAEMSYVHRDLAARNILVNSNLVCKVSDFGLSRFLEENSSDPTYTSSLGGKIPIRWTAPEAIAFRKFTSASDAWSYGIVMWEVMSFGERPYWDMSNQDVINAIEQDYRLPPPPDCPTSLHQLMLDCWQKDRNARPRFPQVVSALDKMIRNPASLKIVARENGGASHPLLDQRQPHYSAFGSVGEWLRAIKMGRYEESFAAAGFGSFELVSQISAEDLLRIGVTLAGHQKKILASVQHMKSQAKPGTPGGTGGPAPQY
LYP act: LYP (human) phosphatase activation. Q9Y2R2. recombinant LYP, DiFMUP fluorescence; 0 = plate median, 100 = signal doubled. activation, % at 2 µM. hit rate 0.11% among 96,000. AID 697;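 active = activation at 2 µM above a set limit, the mean plus 5 SD, cut at about 37% in these data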
Plk1 PBD FP: blocks phosphopeptide binding to human Plk1 polo box domain; AID 693; hit rate 0.13% among 97,000; P53350; inhibition, %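 (tested at about 20 µM)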; Plk1 PBD phosphopeptide binding, fluorescence polarization; in the data active = inhibition above about 34%, passing the limit was not always enough
PLK1 inh: inhibitors of human PLK1 kinase; P53350; inhibition, % at 10 µM; hit rate 0.53% among 97,000; recombinant PLK1 kinase, TR-FRET peptide phosphorylation;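 active = inhibition of 50% or more in the single-concentration screen; inactive = inhibition below 50%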
Each line names hits and unclear results; the compound was inactive in the other large screens; [ ] = remark or other dose.

CCn1c(CSc2nnc(-c3cccnc3)n2-c2ccccc2C)nc2cc(C(=O)O)ccc21	EphB4 antag 29.5[fluorescence artefact?]
Cc1nnc(-c2ccccc2)c(=O)n1/N=C/c1c(O)ccc2ccccc12	Rev-RRE block 129.6[fluorescence artefact?]
CCOc1c(Cl)cc(CNCC(C)C)cc1Cl	none
COc1cccc(-c2nnc(SCC(=O)Nc3cc(C)on3)n2C)c1	none
Cc1ccccc1-n1c(SCc2c(C)noc2C)nnc1-c1ccncc1	none
CCn1cc(C(=O)N2CCCCC2)c(=O)c2cc(S(=O)(=O)N3CCC(C)CC3)ccc21	PLK1 inh 50.1
CN(CC(=O)Nc1nccs1)S(=O)(=O)c1ccc(F)cc1	PLK1 inh 53.4
O=c1cc(CSc2nc3cc(Cl)ccc3o2)nc2sccn12	none
Cc1ccccc1-n1c(SCC(=O)c2cc(C)n(C)c2C)nnc1-c1cccnc1	none
Cc1oc(-c2ccc(Cl)cc2)nc1CN1CCC(C(=O)NCCCN2CCCC2=O)CC1	none
COc1ccc(Cl)cc1NC(=S)N1CCN(C(=O)c2ccco2)CC1	none
O=C(Cn1nnc(-c2ccccc2Cl)n1)NCc1ccc2c(c1)OCO2	none
CCOC(=O)CC(=O)CSc1nc2ccc(C)cc2cc1C#N	Rev-RRE block 94.5[fluorescence artefact?]
CCOc1ccc(N2CSC3=C(C#N)C(c4ccco4)CC(=O)N3C2)cc1 (stereo not given)	none
CC(C)NC(=O)CN(C)S(=O)(=O)c1ccc(F)cc1	none
Cc1ccc(C2C(C#N)=C(N)SC(N)=C2C#N)cc1	Rev-RRE block 58.5
O=c1cc(Cl)[nH]c(=O)n1CCNc1ncc(C(F)(F)F)cc1Cl	Rev-RRE block 52.0
CCCCc1ccc(NS(=O)(=O)c2cccs2)cc1	none
N#CC1=C2SCN(c3ccccc3)CN2C(=O)CC1c1ccccc1Cl (stereo not given)	PLK1 inh 55.5
O=S(=O)(NC1CCCCC1)c1ccc(S(=O)(=O)N2CCN3CCCC3C2)cc1 (stereo not given)	none
O=C(CN(Cc1cccs1)C(=O)CSc1nnc(COc2ccccc2)o1)NC1CCCC1	EphB4 antag 19.6
CCCCn1c(/N=C/c2ccc(N(C)C)cc2)nc2ccccc21	Rev-RRE block 36.5
CC(C)(C)C1CC=C2C(C#N)=C(N)C(C#N)(C#N)C(c3cccs3)C2C1 (stereo not given)	Rev-RRE block 48.6
Cc1oc(-c2ccc(Cl)cc2)nc1CN1CCC(C(=O)N2CCN(Cc3ccccc3)CC2)CC1	PLK1 inh 58.6 (no result: PTPN22 inh 2, LYP act)
Cc1cc(C)c2c(=O)[nH]c(SCC(=O)N3CCCCC3)nc2n1	none
Cc1nc(NC(=O)CC(C)C)sc1-c1csc(Nc2ccc(Cl)cc2)n1	PTPN22 inh 2 50.6
COC(=O)CSc1nnc(CNS(=O)(=O)c2ccc(Cl)cc2)n1C	none
CCOC(=O)c1c(NC(=O)c2cccs2)sc2c1CCN(C(=O)OCC)C2	none
COCc1cc(C)nc(Nc2ccccc2C)c1C#N	PTPN22 inh 2 26.0
COC(=O)c1ccccc1CON1C(=O)C(C)(C)N(OCc2ccccc2C(=O)OC)C(=O)C1(C)C	none
Cc1ccc(CSc2nnc(-c3ccccc3N)c(=O)[nH]2)cc1	PTPN22 inh 2 28.9
Cn1c(N2CCOCC2)nc(-c2ccccc2)c1-c1ccccc1	none
Cc1ccsc1C1C2=C(CC(C)(C)CC2=O)Nc2ncnn21 (stereo not given)	none
CCn1c(SC(C)C)nnc1-c1c[nH]c2ccccc12	PLK1 inh 64.7 (no result: PTPN22 inh 2, LYP act)
CN1CCN(c2cc(=O)n(C3CCCCC3)c(=O)[nH]2)CC1	PLK1 inh 65.1 (no result: PTPN22 inh 2, LYP act)
CCOC(=O)N1CCC(N2Cc3cccc(C(=O)NC(C)c4ccc5c(c4)OCCO5)c3C2=O)CC1 (stereo not given)	none
NC(=S)Nc1cccc2cc3ccccc3cc12	Rev-RRE block 101.6[fluorescence artefact?]
Cc1cccc(CSc2nc(N)c(C#N)c(-c3cccs3)c2C#N)c1	EphB4 antag 17.1
COc1ccc(-c2cc(=O)oc3c(C)c(O)c(CN(C)C)cc23)cc1	Rev-RRE block 38.9
Cc1cc(C(C)(C)C)cc(C)c1COC(=O)C1CCC(=O)N1 (stereo not given)	PTPN22 inh 2 27.1
CN1C(=O)S/C(=C/c2cccnc2)C1=O	EphB4 antag 18.5
Cc1ccc(C)c(-n2c(C)cc(/C=N/NC(=O)c3c(C)nc4cc(C)ccn34)c2C)c1	none
COCc1cc(C)nc(SCC(=O)Nc2cccc(C)c2C)c1C#N	none
Cc1cc(SCC(=O)N/N=C/c2ccc(O)c(O)c2O)c(C)cc1Br	PTPN22 inh 2 57.4
Cc1ccc(C2CC(=O)N3CN(c4ccc(Br)cc4)CSC3=C2C#N)o1 (stereo not given)	Rev-RRE block 44.6
CCOC(=O)c1c(NC(=O)C(F)(OC)C(F)(F)F)sc2c1CCN(C)C2 (stereo not given)	Rev-RRE block 55.8
O=C(/C=C/c1cccc([N+](=O)[O-])c1)NCCN1CCOCC1	EphB4 antag 17.0
CCOC(=O)c1c(NC(=O)CSc2nnc(C)s2)sc2c1CCN(C)C2	Rev-RRE block 40.2
CCOc1ccc2nc(SCC(=O)Nc3ccc4c(c3)OCCO4)[nH]c2c1	none
CC1CCCCN1C(=S)NCCc1ccccc1 (stereo not given)	none
CCN(CC)C(=O)Nc1c(C)n(C)n(-c2ccccc2)c1=O	PLK1 inh 54.7
C=CCOCC(O)CS(=O)(=O)Cc1ccc(Cl)cc1 (stereo not given)	none
CCC1SC(N)=NC1=O (stereo not given)	none
COCCNC(=O)COC(=O)/C=C/c1c(C)nn(Cc2ccc(Cl)cc2Cl)c1Cl	none
COc1c(F)c(F)c(C(=O)Nc2ccc(N3CCN(C(C)=O)CC3)c(Cl)c2)c(F)c1F	none
CC(C)(C)c1csc(NC(=O)c2ccc(Cl)s2)n1	none
CC(=O)c1ccc(NC(=O)c2cnn3ccccc23)cc1	none
O=C(CCc1ccccc1)Nc1nnc(-c2cccs2)o1	PLK1 inh 61.5 (no result: PTPN22 inh 2, LYP act)
Cc1sc2nc(CSc3nnc(Cc4cccs4)n3C3CCCCC3)[nH]c(=O)c2c1C	Rev-RRE block 55.8
Nc1nncn1C(=O)c1cccs1	PLK1 inh 57.4
CCOC(=O)C1CCCN(c2c(Nc3ccc(OCC)cc3)c(=O)c2=O)C1 (stereo not given)	none
CCN1CCN(CCNC(=O)C2CCN(Cc3nc(-c4ccc(Cl)cc4)oc3C)CC2)CC1	PLK1 inh 64.7 (no result: PTPN22 inh 2, LYP act)
N#Cc1cc([N+](=O)[O-])cnc1NCC(O)CO (stereo not given)	none
O=S(=O)(NC1CC1)c1ccc(S(=O)(=O)N2CCN3CCCC3C2)cc1 (stereo not given)	PLK1 inh 52.8
O=C(Nc1nnc(-c2cccs2)o1)c1cccc(C(F)(F)F)c1	PLK1 inh 60.7 (no result: PTPN22 inh 2, LYP act)
Cc1ccccc1-n1c(SCc2c(C)noc2C)nnc1-c1cccnc1	Rev-RRE block 54.8
